Measurements from PMC6828636 (European Journal of Drug Metabolism and Pharmacokinetics, 2019).

How the values were obtained:
[1] = Phase I study: darolutamide effect on rosuvastatin pharmacokinetics; format: in vivo, human; conditions: darolutamide 600 mg BID with single dose rosuvastatin 5 mg
[2] = target: T1, P-gp (Homo sapiens, UniProt P08183); experiment: P-gp inhibition in Caco-2 cells; format: in vitro ADME
In short: (§1)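 Efflux transporter inhibition in Caco-2 monolayers. Test compound at 0.25–60 μM. Probe/reference-inhibitor pairs were digoxin/cyclosporin A (P-gp) and cladribine/Ko143 (BCRP). Probe transport was measured with and without test compound, and IC50 was derived from that inhibition.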

[3] = target: T1, P-gp; experiment: Efflux in CPT-P1 cells; format: in vitro ADME; conditions: Caco-2
In short: (§2)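 Bidirectional transport was measured in wildtype Caco-2 cells and in proprietary derivatives with reduced BCRP (CPT-B1) or P-gp (CPT-P1) expression. Test compound was used at 0.5, 2 and 10 μM in wildtype cells and at 2 μM in the reduced-expression lines. Probe substrates served as positive controls and reference inhibitors as negative controls. Efflux ratios were calculated.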

[4] = rodents; cited from earlier work
[5] = target: NTCP (Homo sapiens, UniProt Q14973); experiment: NTCP uptake inhibition in transfected HEK cells; format: in vitro ADME
Sequence of NTCP (Q14973 whole entry): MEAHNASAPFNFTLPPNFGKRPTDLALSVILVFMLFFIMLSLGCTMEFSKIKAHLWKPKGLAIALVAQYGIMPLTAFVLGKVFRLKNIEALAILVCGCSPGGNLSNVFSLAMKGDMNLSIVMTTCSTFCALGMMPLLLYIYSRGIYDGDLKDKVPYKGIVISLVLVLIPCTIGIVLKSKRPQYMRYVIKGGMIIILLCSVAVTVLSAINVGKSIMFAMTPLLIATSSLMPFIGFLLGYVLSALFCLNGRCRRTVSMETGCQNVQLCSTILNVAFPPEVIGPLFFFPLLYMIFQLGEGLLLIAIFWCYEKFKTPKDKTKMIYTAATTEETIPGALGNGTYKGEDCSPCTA
In short: (§3)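 HEK cells overexpressing NTCP, OAT1, OAT3, OATP2B1, OCT1 or OCT2 were incubated with probe substrate. Pairs were estrone 3-sulfate/cyclosporin A (NTCP), PAH/probenecid (OAT1), furosemide/probenecid (OAT3), estrone 3-sulfate/glibenclamide (OATP2B1), 3H-MPP+/decynium 22 (OCT1) and 3H-MPP+/imipramine (OCT2). IC50 was determined with and without test compound, at ≤50 µM for the parent and ≤10 µM for the metabolite.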

[6] = target: T2, BCRP (Homo sapiens, UniProt Q9UNQ0); experiment: Efflux in CPT-B1 cells; format: in vitro ADME; conditions: Caco-2
T2 sequence (Q9UNQ0 1-655): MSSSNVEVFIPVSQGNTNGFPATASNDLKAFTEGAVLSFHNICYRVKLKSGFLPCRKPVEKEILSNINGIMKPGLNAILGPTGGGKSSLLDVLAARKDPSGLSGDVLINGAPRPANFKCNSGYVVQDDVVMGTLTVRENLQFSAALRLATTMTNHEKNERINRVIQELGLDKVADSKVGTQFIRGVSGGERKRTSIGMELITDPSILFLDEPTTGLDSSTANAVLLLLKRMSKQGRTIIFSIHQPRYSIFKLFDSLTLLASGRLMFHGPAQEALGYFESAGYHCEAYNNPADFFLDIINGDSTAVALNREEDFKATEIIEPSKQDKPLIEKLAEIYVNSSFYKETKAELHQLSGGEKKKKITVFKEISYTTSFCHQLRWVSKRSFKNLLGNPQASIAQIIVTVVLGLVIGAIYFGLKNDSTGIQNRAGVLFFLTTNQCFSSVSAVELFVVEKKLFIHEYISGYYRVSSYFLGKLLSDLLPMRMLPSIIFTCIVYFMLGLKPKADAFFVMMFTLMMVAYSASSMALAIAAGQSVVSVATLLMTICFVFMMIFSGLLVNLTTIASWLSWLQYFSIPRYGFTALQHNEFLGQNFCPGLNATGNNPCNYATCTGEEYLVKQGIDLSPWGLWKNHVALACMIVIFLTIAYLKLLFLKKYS
In short: as §2

[7] = tested on: CYP3A4; conditions: healthy volunteers; ref data on file; cited from earlier work
[8] = target: T2, BCRP; experiment: BCRP inhibition in Caco-2 cells; format: in vitro ADME
In short: as §1

[9] = darolutamide 600 mg; ref data on file; cited from earlier work
[10] = format: in vivo, human; conditions: healthy male volunteers
[11] = target: OATP2B1 (Homo sapiens, UniProt O94956); experiment: OATP2B1 uptake inhibition in transfected HEK cells; format: in vitro ADME
Sequence of OATP2B1 (O94956 whole entry): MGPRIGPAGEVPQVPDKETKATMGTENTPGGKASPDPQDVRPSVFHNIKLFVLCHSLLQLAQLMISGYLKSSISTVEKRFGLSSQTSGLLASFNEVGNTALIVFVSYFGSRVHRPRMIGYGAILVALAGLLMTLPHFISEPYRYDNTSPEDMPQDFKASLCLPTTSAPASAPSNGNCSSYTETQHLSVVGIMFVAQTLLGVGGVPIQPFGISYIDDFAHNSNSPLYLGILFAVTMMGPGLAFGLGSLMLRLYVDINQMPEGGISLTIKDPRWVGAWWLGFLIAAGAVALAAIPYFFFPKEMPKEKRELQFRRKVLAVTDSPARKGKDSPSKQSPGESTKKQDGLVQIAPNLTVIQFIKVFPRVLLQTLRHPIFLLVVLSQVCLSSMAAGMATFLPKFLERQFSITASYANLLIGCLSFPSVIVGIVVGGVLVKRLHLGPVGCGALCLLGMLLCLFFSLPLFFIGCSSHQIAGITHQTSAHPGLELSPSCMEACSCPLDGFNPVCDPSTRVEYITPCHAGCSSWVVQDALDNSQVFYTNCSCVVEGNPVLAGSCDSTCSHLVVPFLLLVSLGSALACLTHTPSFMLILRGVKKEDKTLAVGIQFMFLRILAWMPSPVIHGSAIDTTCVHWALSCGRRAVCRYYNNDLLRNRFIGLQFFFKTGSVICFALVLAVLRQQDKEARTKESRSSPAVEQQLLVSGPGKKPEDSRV
In short: as §3

[12] = tested on: CYP2B6; format: in vitro ADME; conditions: primary human hepatocytes, three donors, 3 days dosing, 0.005–10 mg/l
[13] = cited from earlier work
[14] = target: T2, BCRP; experiment: Efflux in BCRP-MDCK cells; format: in vitro ADME; conditions: reduced in the presence of BCRP-specific inhibitor Ko143
[15] = tested on: CYP1A2; format: in vitro ADME; conditions: primary human hepatocytes, three donors, 3 days dosing, 0.005–10 mg/l
[16] = target: T3, UGT1A1 (Homo sapiens, UniProt P22309); experiment: UGT1A1 inhibition in human liver microsomes; format: in vitro ADME; conditions: read-out: Ki, UGT1A1
T3 sequence (P22309 26-533): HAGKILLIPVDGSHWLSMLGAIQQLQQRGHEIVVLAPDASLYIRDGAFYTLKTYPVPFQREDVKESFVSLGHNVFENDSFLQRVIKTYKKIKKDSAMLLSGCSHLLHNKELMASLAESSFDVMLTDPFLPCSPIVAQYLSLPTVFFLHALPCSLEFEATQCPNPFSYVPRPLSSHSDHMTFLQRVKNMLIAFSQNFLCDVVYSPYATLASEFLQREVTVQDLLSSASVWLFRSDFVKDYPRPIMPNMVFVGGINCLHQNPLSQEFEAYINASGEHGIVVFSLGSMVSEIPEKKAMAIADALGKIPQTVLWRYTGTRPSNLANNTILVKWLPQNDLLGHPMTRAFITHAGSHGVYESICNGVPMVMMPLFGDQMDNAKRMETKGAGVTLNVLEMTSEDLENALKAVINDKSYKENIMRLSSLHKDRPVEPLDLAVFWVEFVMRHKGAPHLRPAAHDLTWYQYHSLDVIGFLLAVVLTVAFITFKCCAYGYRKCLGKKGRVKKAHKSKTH
In short: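 Glucuronidation of UGT-selective substrates was measured in human liver microsomes with and without test compound, using a rank-order approach. Standard inhibitors for each isoform were incubated in parallel as positive controls.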

T1 sequence (P08183 whole entry): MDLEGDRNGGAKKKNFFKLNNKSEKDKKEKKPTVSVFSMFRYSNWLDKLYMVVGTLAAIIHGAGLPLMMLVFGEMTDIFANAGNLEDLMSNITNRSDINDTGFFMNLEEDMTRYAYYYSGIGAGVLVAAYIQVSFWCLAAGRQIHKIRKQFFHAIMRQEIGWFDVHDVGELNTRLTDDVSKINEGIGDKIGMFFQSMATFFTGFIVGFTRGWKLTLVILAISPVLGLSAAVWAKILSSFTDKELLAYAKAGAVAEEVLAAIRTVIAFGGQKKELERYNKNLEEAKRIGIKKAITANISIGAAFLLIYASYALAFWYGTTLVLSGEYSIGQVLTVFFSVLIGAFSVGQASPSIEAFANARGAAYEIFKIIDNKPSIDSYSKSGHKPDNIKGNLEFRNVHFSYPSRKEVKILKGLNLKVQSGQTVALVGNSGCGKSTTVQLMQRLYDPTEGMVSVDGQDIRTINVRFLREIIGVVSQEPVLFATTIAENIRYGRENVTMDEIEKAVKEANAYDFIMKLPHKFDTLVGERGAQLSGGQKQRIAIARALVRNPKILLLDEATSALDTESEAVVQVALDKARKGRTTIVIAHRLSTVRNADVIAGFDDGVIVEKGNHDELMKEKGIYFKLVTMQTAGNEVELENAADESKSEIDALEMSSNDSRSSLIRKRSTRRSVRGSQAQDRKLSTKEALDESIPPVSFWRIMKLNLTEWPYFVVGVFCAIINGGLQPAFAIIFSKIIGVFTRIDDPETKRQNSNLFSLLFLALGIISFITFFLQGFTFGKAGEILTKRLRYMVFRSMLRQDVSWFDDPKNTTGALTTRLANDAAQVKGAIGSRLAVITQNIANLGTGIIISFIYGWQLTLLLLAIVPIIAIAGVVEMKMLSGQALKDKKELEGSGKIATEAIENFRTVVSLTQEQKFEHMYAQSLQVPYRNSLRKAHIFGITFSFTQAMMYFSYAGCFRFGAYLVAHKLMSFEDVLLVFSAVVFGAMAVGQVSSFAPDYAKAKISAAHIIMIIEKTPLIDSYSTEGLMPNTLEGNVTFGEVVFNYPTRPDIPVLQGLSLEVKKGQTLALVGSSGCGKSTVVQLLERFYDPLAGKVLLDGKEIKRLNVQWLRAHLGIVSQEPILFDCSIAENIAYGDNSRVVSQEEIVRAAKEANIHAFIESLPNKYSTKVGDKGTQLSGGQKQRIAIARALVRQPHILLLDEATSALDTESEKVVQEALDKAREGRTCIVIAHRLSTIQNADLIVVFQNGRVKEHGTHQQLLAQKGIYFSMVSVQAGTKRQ

Row | SMILES | effect of rosuvastatin on darolutamide exposure [1] | IC50 [2] | efflux ratio at 2 μM [3] | penetration of the blood-brain barrier [4] | IC50 [5] | efflux ratio at 2 μM [6] | share of clearance attributed to CYP3A4 metabolism [7] | IC50 [8] | clinically relevant intestinal concentration [9] | safety with concomitant dabigatran etexilate or midazolam [10] | IC50 [11] | maximal fold induction of CYP2B6 [12] | fraction unbound in human plasma, fold lower compared with darolutamide [13] | efflux ratio [14] | maximal fold induction of CYP1A2 [15] | Ki [16]
1 | CC(O)c1cc(C(=O)N[C@@H](C)Cn2ccc(-c3ccc(C#N)c(Cl)c3)n2)[nH]n1 (stereo partly shown) [Darolutamide, darolutamide] | no clinically relevant effects | 16.4 µM | 3.6 | low penetration | > 50 µM | 36 | 30% | 1.3 µM | 270 µM | No safety concerns were identified | > 50 µM | – | – | – | – | –
2 | CC(=O)c1cc(C(=O)N[C@@H](C)Cn2ccc(-c3ccc(C#N)c(Cl)c3)n2)[nH]n1 [Keto-darolutamide, keto-darolutamide] | – | – | – | – | – | – | – | – | – | – | – | < 2 fold | ~ 40 fold | > 2 | < 2 fold | 8.13 µM
